# Source: PubChem
# Rows were chosen to be rich in hits. Some 3% of all compounds tested hit in one or more screens of this group.
# Beta2AR agonist: activates human beta-2 adrenergic receptor causing internalization; response, % (concentration not given with the values); Am2.2-beta2AR cells, FAP receptor internalization, flow cytometry; P07550; AID 504454; 340,000 tested, 0.43% active;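 active = response above a set limit, near 3 SD of response in nonfluorescent compounds, cut at about 42% in these data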
# MC4R antag cAMP: blocks human MC4R cAMP signaling. inhibition, % at 6.5 µM. MC4R-expressing cells, MTII-stimulated cAMP, LANCE TR-FRET. 360,000 tested, 0.48% active;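 active = inhibition above its plate's cutoff, the mean of tested wells on that plate plus 3 SD, cut at about 29% in these data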;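 also: 0% = Melanotan II alone and 100% = Melanotan II plus saturating MCL0020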
#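 Assay system: human MC4R-expressing U2OS cells; reagent: Melanotan II stimulation of cells; dosing: 6.5 µM single dose; timing: compound 30 min, challenge 1 h, detection 1 h; signal: TR-FRET cAMP assay; replicates: one well per compound, no replicates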
# ABHD5 PLIN5 PPI: ABHD5-PLIN5 protein interaction inhibition; Q00G26+Q8WTS1; Split G. princeps luciferase complementation, luminescence, 4 h; inhibition, % at 4 µM; 360,000 tested, 0.78% active; AID 602281;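 active = inhibition above the mean inhibition across every tested compound plus 3 SD, cut at about 22% in these data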;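 also: 0% = DMSO only wells and the 100% control is not disclosed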
# Target sequence (Q00G26 whole entry, looked up): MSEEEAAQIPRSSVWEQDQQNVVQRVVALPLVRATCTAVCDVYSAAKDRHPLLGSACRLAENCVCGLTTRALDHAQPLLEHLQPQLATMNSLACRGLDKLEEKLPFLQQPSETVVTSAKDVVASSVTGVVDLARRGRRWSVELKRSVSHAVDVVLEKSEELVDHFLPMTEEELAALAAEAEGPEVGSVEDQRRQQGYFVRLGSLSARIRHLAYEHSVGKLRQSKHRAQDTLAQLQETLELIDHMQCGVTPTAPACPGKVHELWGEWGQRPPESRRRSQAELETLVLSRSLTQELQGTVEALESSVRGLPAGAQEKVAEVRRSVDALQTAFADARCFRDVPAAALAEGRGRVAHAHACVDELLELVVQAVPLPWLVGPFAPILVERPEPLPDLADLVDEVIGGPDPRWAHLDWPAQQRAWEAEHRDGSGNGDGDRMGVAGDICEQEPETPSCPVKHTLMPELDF
# Target sequence (Q8WTS1 whole entry, looked up): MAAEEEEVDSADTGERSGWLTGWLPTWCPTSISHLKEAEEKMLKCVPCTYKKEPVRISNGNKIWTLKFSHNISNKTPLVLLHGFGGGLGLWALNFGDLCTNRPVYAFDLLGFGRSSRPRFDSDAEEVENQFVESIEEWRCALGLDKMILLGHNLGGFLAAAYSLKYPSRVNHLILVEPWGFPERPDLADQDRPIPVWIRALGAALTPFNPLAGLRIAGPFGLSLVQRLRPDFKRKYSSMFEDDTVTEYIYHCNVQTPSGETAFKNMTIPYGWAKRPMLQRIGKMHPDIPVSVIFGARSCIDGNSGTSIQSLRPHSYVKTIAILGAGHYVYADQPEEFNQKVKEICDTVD
# MC4R barr agon: agonists of human melanocortin 4 receptor (MC4R) beta-arrestin; P32245; activation, % at 8.9 µM; 360,000 tested, 0.98% active; AID 540308; U2OS MC4R beta-arrestin complementation, luminescence; percent of melanotan II response, DMSO zero;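 active = activation above a per-plate cutoff, the mean activation of sample wells on that plate plus 3 SD, cut at about 8% in these data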
# PfGluPho inh: PfG6PD (Plasmodium falciparum) enzyme inhibition; inhibition, % at 20 µM; PfGluPho enzyme, NADPH resazurin-diaphorase fluorescence; 350,000 tested, 0.78% active;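 active = inhibition reaching at least a set limit at 20 µM in the primary screen, cut at about 59% in these data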;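 also: 0% = DMSO wells with substrate and 100% = DMSO wells lacking glucose-6-phosphate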
# ABHD5 PLIN5 conf: confirmation of human ABHD5-PLIN5 interaction inhibitors; shares compounds with ABHD5 PLIN5 PPI; inhibition, % at 4 µM; biochemical ABHD5-PLIN5 interaction, luminescence; 2,200 tested, 67% active; in the data active = inhibition above about 23%;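 also: 0% = DMSO vehicle wells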
# HNF4 split-luc: counter-screen for ABHD5-PLIN5 inhibitors: HNF4 split-luciferase; AID 651674; shares compounds with ABHD5 PLIN5 PPI; 2,200 tested, 77% active; HNF4 dimerization, luminescence, biochemical; inhibition, % at 4 µM;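 active = mean inhibition across replicate wells exceeding the computed hit threshold, cut at about 13% in these data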;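 also: light from luciferase halves that rejoin when HNF4 fusion proteins dimerize; 0% = DMSO only wells and the 100% control is not given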
# Numbers without * were called inactive; / = no result given; ! = repeats disagree.
SMILES,Beta2AR agonist,MC4R antag cAMP,ABHD5 PLIN5 PPI,MC4R barr agon,PfGluPho inh,ABHD5 PLIN5 conf,HNF4 split-luc
O=C1NC(=S)NC(=O)C12C(c1ccccc1)NC(=S)NC2c1ccccc1 (stereo not given),-2,-3,29*,-2,-11,61*,39*
COc1ccc(N=Nc2c(O)[nH]c(=S)[nH]c2=O)cc1,4,-45,7,-4,2,/,/
CC(C)(C)P(=O)(c1ccncc1)N1CCCC1 (stereo not given),-8,9,-1,1,-7,/,/
COC(=O)C1=C(c2ccc(Cl)c(C(F)(F)F)c2)C[C@@H]2CC[C@H]1N2C(=O)NCc1cc(C)oc1C(F)(F)F,8,1,-6,1,-12,/,/
Clc1ccc2c(c1)C(c1ccccc1Cl)=NCc1nnc(N3CCN(CCSc4ccccc4)CC3)n1-2,7,-1,26*,2,0,21,9
COc1ccc(-n2c(O)c(/C=C3\C=Nc4ccc(Br)cc43)c(=O)[nH]c2=O)cc1,35,10,36*,-1,5,36*,29*
O=C1NC(=O)N(c2ccc(Br)cc2)C(=O)/C1=C/c1ccsc1,2,22,19,-1,43,/,/
CCc1cc2c(cc1-c1csc(C/C(N)=N/O)n1)C(C)(C)CCC2(C)C,/,18,-8,-3,20,/,/
C[C@H]1O[C@@H](O[C@H]2[C@@H](O)C[C@H](O[C@H]3[C@@H](O)C[C@H](O[C@H]4CC[C@@]5(C)[C@H](CC[C@@H]6[C@@H]5CC[C@]5(C)[C@@H](C7=CC(=O)OC7)CC[C@]65O)C4)O[C@@H]3C)O[C@@H]2C)C[C@H](O)[C@@H]1O,/,/,/,/,-24,/,/
C=C1C(=O)OC2CCN3CC=C(COC(=O)C(C)(O)C4(CO4)C1C)C23 (stereo not given),/,-2,0,1,/,/,/
O=c1[nH]c(=O)n(CC2CCCO2)c(O)c1/C=C1\C=Nc2ccccc21 (stereo not given),13,-11,27*!,0,-8,11,18*
CN1C[C@H]2CON(C)[C@H]2C[C@H]1c1cccc(Br)c1,-7,-3,2,0,6,/,/
O=C1NC(=S)NC(=O)C12C(c1ccc(F)cc1)NC(=S)NC2c1ccc(F)cc1 (stereo not given),3,1,24*,-1,-3,79*,63*
C[C@]12CC[C@@H](O)CC1=CCC1C2CC[C@]2(C)C(=O)[C@H](F)CC12 (stereo not given in full),-1,-1,-4,0,11,/,/
COC(=O)C1=C(c2cccc(OCc3ccccc3)c2)C[C@@H]2CC[C@H]1N2C(=O)NC1CCN(Cc2ccccc2)CC1,35,-1,-1,1,8,/,/
COc1ccc(N2C(=O)NC(=O)/C(=C\c3ccccc3[N+](=O)[O-])C2=O)cc1,-1,10,23*,-1,24,81*,85*
C=CCNC(=S)/N=C/c1c(O)[nH]c(=O)[nH]c1=O,-5,-8,28*,4,-14,1,6
Cc1ccccc1N1C(=O)CC(=O)NC1=O,-3,6,14,-2,10,/,/
COc1ccc(C(c2ccc(OC)cc2)C(Cl)(Cl)Cl)cc1,3,13,-12,1,10,/,/
CCN1CC2([N+](=O)[O-])CC=C(Cl)C([N+](=O)[O-])(C1)C2 (stereo not given),4,13,6,2,-13,/,/
Cn1c(O)c(C=Nc2cccc(C(F)(F)F)c2)c(=O)n(C)c1=O,7,11,24*,0,0,6,14*
O=[N+]([O-])NC1=NCCN1Cc1ccc(Cl)nc1,-1,16,-11,1,-1,/,/
O=C(Cc1ccccc1)NC(Cc1ccc(Cl)cc1)C(=O)O (stereo not given),-3,0,4,-1,-9,/,/
